In ChEMBL document CHEMBL1151959, “Identification and biological evaluation of a series of 1H-benzo[de]isoquinoline-1,3(2H)-diones as hepatitis C virus NS5B polymerase inhibitors” (J Med Chem, 2009):
Values after ≈ are worked out from the molar mass of the structure shown. Blank lines part the entries; values can stand above or below the compound they belong to. Active and inactive are the calls of the source. The calls are words filed in the database; no cut-off is given here.

Legend:
[1] = Cytotoxicity against human HuH7 cells by MTT assay; type: cell-based; settings: Huh-7 cells
[2] = system: Hepatitis C virus; assay: Antiviral activity against HCV1b Con1 infected in human Huh7 clone HBI10A cells expressing HEPREP 1b replicon by cell-ELISA assay; type: functional, organism-based, Hepacivirus hominis; settings: isolate Con1, Huh-7
[3] = Inhibition of HCV1b BK NS5B Cdelta21 RNA dependent RNA polymerase; set-up: species or system Hepatitis C virus (isolate BK)
Summary of the method: (§1)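 Truncated ΔC21 NS5B RdRp from the HCV genotype 1b BK strain or the genotype 2b 2b.2 strain. Values are the mean of two or more experiments, with SD within 30% of the mean.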

[4] = Inhibition of HCV2b.2 NS5B Cdelta21 RNA dependent RNA polymerase; set-up: species or system Hepacivirus hominis, 2b.2; summary of the method: as §1
[5] = molecular target: Genome polyprotein (GB virus-B, UniProt Q69422); assay: Inhibition of Hepatitis GB virus B NS5B RNA dependent RNA polymerase
[6] = Inhibition of HCV1a RB5 NS5B Cdelta21 RNA dependent RNA polymerase; set-up: species or system Hepatitis C virus subtype 1a
[7] = Inhibition of DNA polymerase 1 Klenow fragment
[8] = Volume of distribution at steady state in rat at 3 mg/kg, iv; type: ADME, organism-based; set-up: dose 3 mg/kg, route intravenous; settings: in vivo, read-out: Vdss
[9] = Lipophilicity, log D of the compound; type: physicochemical; settings: octanol/water
[10] = system: Hepatitis C virus; assay: Antiviral activity against HCV H77-1a infected in human Huh7 cells by replicon cell-ELISA assay; settings: genotype 1a H77, Huh-7
[11] = Inhibition of HCV4a NS5B Cdelta21 RNA dependent RNA polymerase; set-up: species or system Hepatitis C virus subtype 4a
[12] = Inhibition of HIV reverse transcriptase; set-up: species or system Human immunodeficiency virus
[13] = Inhibition of HCV6a NS5B Cdelta21 RNA dependent RNA polymerase; set-up: species or system Hepatitis C virus subtype 6a
Summary of the method: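 Purified ΔC21-truncated NS5B RNA-dependent RNA polymerase from HCV genotype 6a, run alongside enzymes from the other major genotypes. Each value is the mean of two or more separate experiments, with SD within ±30% of the mean.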

[14] = Inhibition of Bovine viral diarrhea virus 1 RNA-dependent RNA polymerase
[15] = AUC in rat at 3 mg/kg, po; type: ADME, organism-based; set-up: dose 3 mg/kg, route oral; settings: plasma
Summary of the method: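 Single oral dose of 3 mg/kg given to rats. Compound concentrations were measured in plasma, and AUC was taken from the plasma exposure after oral dosing. The same rat study also included an iv administration arm.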

[16] = Inhibition of HCV2a.4 NS5B Cdelta21 RNA dependent RNA polymerase; set-up: species or system Hepacivirus hominis, 2a.4
[17] = Clearance in rat at 3 mg/kg, iv; type: ADME, organism-based; set-up: dose 3 mg/kg, route intravenous; settings: in vivo
[18] = system: Hepatitis C virus; assay: Antiviral activity against HCV 2b.2 infected in human Huh7 cells by replicon cell-ELISA assay; settings: 2b.2, Huh-7
[19] = Oral bioavailability in rat at 3 mg/kg; type: ADME, organism-based; settings: in vivo
[20] = Cmax in rat at 3 mg/kg, po after 0.7 hrs; type: ADME, organism-based; set-up: dose 3 mg/kg, route oral; settings: in vivo
[21] = system: Hepatitis C virus (isolate BK); assay: Inhibition of HCV1b BK NS5B Cdelta21 RNA dependent RNA polymerase in pre-elongation phase assessed as residual enzyme activity at 6.4 uM to 3 nM preincubated for 15 mins with polyA oligoU18 RNA in room temperature
Summary of the method: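 ΔC21-1b polymerase (20 nM) with polyA/oligoU18 RNA, preincubated 15 min at room temperature before compound addition or not preincubated. Compound titrated 3 nM to 6.4 μM. Residual activity measured.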

[22] = system: Hepatitis C virus; assay: Antiviral activity against HCV1b Con1 infected in human Huh7 cells by replicon cell-ELISA assay; settings: isolate Con1, Huh-7
[23] = Solubility of the compound; type: physicochemical
[24] = Inhibition of HCV3a.7 NS5B Cdelta21 RNA dependent RNA polymerase; set-up: species or system Hepacivirus hominis, 3a.7
[25] = system: Hepatitis C virus (isolate BK); assay: Inhibition of HCV1b BK NS5B Cdelta21 RNA dependent RNA polymerase in pre-elongation phase assessed as residual activity at 1 uM to 0.1 nM preincubated for 5 mins with polyA oligoU18 RNA in room temperature in presence of heparin
Summary of the method: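 Single-cycle conditions: ΔC21-1b enzyme and polyA/oligoU18 RNA preincubated 5 min, then compound added from 0.1 nM to 1 μM. Elongation started with 3H-UTP plus heparin (50 ng/μL) to trap free enzyme. Residual polymerase activity measured.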

[26] = Elimination half life in rat at 3 mg/kg, iv; type: ADME, organism-based; set-up: dose 3 mg/kg, route intravenous; settings: in vivo
[27] = system: Hepatitis C virus; assay: Antiviral activity against HCV1b BK infected in human Huh7 cells by replicon cell-ELISA assay; settings: Huh-7
[28] = system: Hepatitis C virus (isolate BK); assay: Inhibition of HCV1b BK NS5B Cdelta21 RNA dependent RNA polymerase in pre-elongation phase assessed as residual enzyme activity at 1 uM preincubated for 120 mins with polyA oligoU18 RNA in room temperature
Summary of the method: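 Preincubation time course: ΔC21-1b enzyme and polyA/oligoU18 RNA preincubated 0 to 120 min before adding compound at 1 μM. Residual polymerase activity measured.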

[29] = system: Hepatitis C virus; assay: Antiviral activity against HCV1b BK infected in human H2B2 cells expressing HEPREP 2b replicon by cell-ELISA assay
[30] = molecular target: RNA-directed RNA polymerase (Hepacivirus hominis, UniProt O39930, M423K); assay: Inhibition of HCV1b BK NS5B Cdelta21 RNA dependent RNA polymerase Thumb site 2 M423K mutant; set-up: species or system Hepatitis C virus (isolate BK)
[31] = molecular target: RNA-directed RNA polymerase (Hepacivirus hominis, UniProt O39930, P495A); assay: Inhibition of HCV1b BK NS5B Cdelta21 RNA dependent RNA polymerase Thumb site 1 P495A mutant; set-up: species or system Hepatitis C virus (isolate BK)
[32] = molecular target: RNA-directed RNA polymerase (Hepacivirus hominis, UniProt O39930, M414T); assay: Inhibition of HCV1b BK NS5B Cdelta21 RNA dependent RNA polymerase Palm site 1 and 2 M414T mutant; set-up: species or system Hepatitis C virus (isolate BK)
[33] = Inhibition of HCV1b BK NS5B Cdelta21 RNA dependent RNA polymerase Thumb site 2 R501E mutant; set-up: species or system Hepatitis C virus (isolate BK)

Compound: NS(=O)(=O)c1cccc(N2C(=O)c3cccc4c(NCCO)ccc(c34)C2=O)c1
CC50 [1]: > 50000 nM | EC50 [2]: > 50000 nM | IC50 [3]: 1600 nM | IC50 [4]: > 50000 nM

Compound: CN(CCO)c1ccc2c3c(cccc13)C(=O)N(c1cccc(Br)c1)C2=O
IC50 [3]: 500 nM | IC50 [4]: 1800 nM

Compound: O=C1c2cccc3c(NCCO)ccc(c23)C(=O)N1c1ccccc1
IC50 [3]: 1700 nM | IC50 [4]: > 50000 nM

Compound: O=C1c2cccc3cccc(c23)C(=O)N1c1cccc(Br)c1
IC50 [3]: > 50000 nM | IC50 [4]: > 50000 nM

Compound: O=C1c2cccc3c(NCCO)ccc(c23)C(=O)N1c1cccc(Br)c1
CC50 [1]: 76000 nM | IC50 [5]: > 50000 nM | IC50 [6]: 64 nM | IC50 [7]: > 50000 nM | Vd [8]: 1.1 L/kg | logD [9]: 3.45 | EC50 [10]: 4700 nM | IC50 [11]: 540 nM | IC50 [12]: > 50000 nM | IC50 [13]: 490 nM | IC50 [14]: > 50000 nM | AUC [15]: 9.7 µM·h | IC50 [16]: 770 nM | clearance [17]: 12 mL/min/kg | EC50 [18]: 11100 nM | bioavailability [19]: 83% | Cmax [20]: 4 µM | Activity [21]: inactive | EC50 [22]: 6400 nM | solubility [23]: 0.44 µg/mL (≈ 1.07 µM) | IC50 [4]: 180 nM | IC50 [24]: 760 nM | Activity [25]: Active | half-life [26]: 42 min | EC50 [27]: 4600 nM | Activity [28]: inactive | EC50 [29]: 11000 nM

Compound: CC(C)N(c1cc(-c2ccccc2)sc1C(=O)O)C(=O)[C@H]1CC[C@H](C)CC1
CC50 [1]: > 50000 nM | EC50 [2]: 1400 nM | IC50 [30]: > 500 nM | IC50 [31]: 40 nM | IC50 [3]: 9 nM | IC50 [32]: 16 nM | IC50 [33]: 100 nM | IC50 [4]: > 10000 nM

Compound: OCCNc1ccc2c3c(cccc13)CN(c1cccc(Br)c1)C2
IC50 [3]: > 50000 nM | IC50 [4]: > 50000 nM

Compound: O=C1c2ccc(NCCO)c3cccc(c23)CN1c1cccc(Br)c1
IC50 [3]: 850 nM | IC50 [4]: 3500 nM

Second part, led by results:

IC50 [3]: 190 nM | IC50 [4]: 300 nM
Compound: Nc1ccc2c3c(cccc13)C(=O)N(c1cccc(Br)c1)C2=O

IC50 [3]: 24 nM | IC50 [4]: 124 nM
Compound: COCCNc1ccc2c3c(cccc13)C(=O)N(c1cccc(Br)c1)C2=O

EC50 [2]: 3800 nM | IC50 [3]: 42 nM | IC50 [4]: 110 nM
Compound: O=C1c2cccc3c(N[C@H]4CC[C@@H](C(=O)O)CC4)ccc(c23)C(=O)N1c1cccc(Br)c1
CC50 [1]: > 50000 nM

EC50 [2]: 2200 nM | IC50 [3]: < 14 nM | IC50 [4]: 43 nM
Compound: O=C1c2cccc3c(NC4CCN(Cc5ccccc5)CC4)ccc(c23)C(=O)N1c1cccc(Br)c1
CC50 [1]: 5200 nM

IC50 [3]: 29 nM | IC50 [4]: 185 nM
Compound: CCNc1ccc2c3c(cccc13)C(=O)N(c1cccc(Br)c1)C2=O

EC50 [2]: 11000 nM | IC50 [3]: 130 nM | IC50 [4]: 90 nM
Compound: CC(C)CNc1ccc2c3c(cccc13)C(=O)N(c1cccc(Br)c1)C2=O
CC50 [1]: > 50000 nM

EC50 [2]: 2000 nM | IC50 [3]: 130 nM | IC50 [4]: 400 nM
Compound: CNCCNc1ccc2c3c(cccc13)C(=O)N(c1cccc(Br)c1)C2=O
CC50 [1]: 1500 nM

EC50 [2]: > 50000 nM | IC50 [3]: 66 nM | IC50 [4]: 120 nM
Compound: O=C1c2cccc3c(NC4CCCCC4)ccc(c23)C(=O)N1c1cccc(Br)c1
CC50 [1]: > 50000 nM

EC50 [2]: 1900 nM | IC50 [3]: 30 nM | IC50 [4]: 120 nM
Compound: O=C1c2cccc3c(NC4CCNCC4)ccc(c23)C(=O)N1c1cccc(Br)c1
CC50 [1]: 3500 nM
